The values below come from ChEMBL document CHEMBL1142882, “Design, parallel synthesis and SAR of novel urotensin II receptor agonists” (Eur J Med Chem, 2007).

Holding throughout (assay type): functional, cell-based
The target in one experiment is T1, Urotensin-2 receptor (Homo sapiens, UniProt Q9UKP6).
T1 sequence (Q9UKP6 whole entry): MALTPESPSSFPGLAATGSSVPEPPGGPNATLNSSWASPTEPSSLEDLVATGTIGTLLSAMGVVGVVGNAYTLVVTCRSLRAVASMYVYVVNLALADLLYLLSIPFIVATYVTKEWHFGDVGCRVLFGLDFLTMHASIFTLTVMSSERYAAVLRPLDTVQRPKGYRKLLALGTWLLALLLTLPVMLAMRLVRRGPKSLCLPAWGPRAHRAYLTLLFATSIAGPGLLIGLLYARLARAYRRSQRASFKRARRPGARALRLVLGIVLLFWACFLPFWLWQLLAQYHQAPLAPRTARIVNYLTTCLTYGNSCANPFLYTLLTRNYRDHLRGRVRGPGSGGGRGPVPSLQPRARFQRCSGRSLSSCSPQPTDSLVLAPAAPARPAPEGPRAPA
In words: (§1) Agonist activity at human urotensin-2 receptor transfected in NIH3T3 cells after 5 days by R-SAT assay. The gist of the method:
(§2)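 NIH-3T3 cells grown to 80% confluence in DMEM with 10% bovine calf serum and 1% penicillin/streptomycin/glutamine, transfected 18 h with human UII receptor plus β-galactosidase marker, then trypsinized and frozen. Thawed batches were quality-checked with control compound, then incubated with compounds or reference ligands for five days in 5% CO₂. Reporter enzyme activity read at 420 nm.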

For experiment [1], the target named is T2, Urotensin-2 receptor (Homo sapiens) (UniProt Q9UKP6).
T2 sequence (whole entry): T1 sequence (Q9UKP6 whole entry)
In words: Agonist activity at human urotensin-2 receptor transfected in NIH3T3 cells after 5 days by R-SAT assay relative to urotensin-2. The gist of the method: as §2

The target of experiment [2] is T2, Urotensin-2 receptor (Homo sapiens). Described as §1. The gist of the method:
as §2

Each structure is given as a SMILES string. Calls of active or inactive are those of the source. No cut-off for these calls is given here.

The EC50 is the concentration giving half of the maximal effect. Turning to `COc1ccc(CCC(=O)NC(CCN(C)C)c2ccc3ccccc3c2)cc1` (stereo not given), it took 1410 nM to reach a half-maximal effect on Urotensin-2 receptor (EC50). The compound further gave an Efficacy in experiment [1] of 113%.

As for `COc1ccc(CC(=O)NC(CCN(C)C)c2ccc3ccccc3c2)cc1` (stereo not given), the outcome in experiment [2] and in experiment [1] was inactive.

Take `COc1ccc(/C=C/C(=O)NC(CCN(C)C)c2ccc3ccccc3c2)cc1` (stereo not given): a half-maximal response at Urotensin-2 receptor (EC50) required 380 nM. Besides, in experiment [1], the Efficacy was determined as 106%.

In the case of `COc1ccc(CCC(=O)NC(CCN(C)C)c2ccc(Cl)cc2)cc1` (stereo not given), in experiment [1], the Efficacy came out at 101%.

Turning to `Cc1ccc(C(CCN(C)C)NC(=O)CCc2ccc(C(F)(F)F)cc2)cc1` (stereo not given), the Efficacy in experiment [1] was 60%.

Compound `CN(C)CCC(NC(=O)Cc1ccccc1)c1ccc2ccccc2c1` (stereo not given) yielded an Efficacy in experiment [1] of 121%.

For the compound `CN(C)CCC(NC(=O)CCc1ccc(C(F)(F)F)cc1)c1ccc2ccccc2c1` (stereo not given), the EC50 at Urotensin-2 receptor was 372 nM. The Efficacy in experiment [1] was 75%.

As for `CN(C)CCC(NC(=O)C#Cc1ccccc1)c1ccc2ccccc2c1` (stereo not given), the Efficacy in experiment [1] is 115%.

In experiment [1], `CN(C)CCC(NC(=O)Cc1ccc(C(F)(F)F)cc1)c1ccc2ccccc2c1` (stereo not given) yielded an Efficacy of 40%.

`CN(C)CCC(NC(=O)CCc1ccccc1)c1ccc2ccccc2c1` (stereo not given) returned an Efficacy in experiment [1] of 107%.

Regarding `Cc1ccc(C(CCN(C)C)NC(=O)/C=C/c2ccccc2)cc1` (stereo not given), the EC50 on Urotensin-2 receptor is 1550 nM. Also, the Efficacy in experiment [1] worked out at 97%.

At Urotensin-2 receptor, `COc1ccc(/C=C/C(=O)NC(CCN(C)C)c2ccc(C)cc2)cc1` (stereo not given) had an EC50 of 2000 nM. In experiment [1], the Efficacy was 79%.

With `Cc1ccc(C(CCN(C)C)NC(=O)C#Cc2ccccc2)cc1` (stereo not given), the Efficacy in experiment [1] turned out to be 131%.

`COc1ccc(CC(=O)NC(CCN(C)C)c2ccc(C)cc2)cc1` (stereo not given) had an Efficacy in experiment [1] of 62%.

`COc1ccc(/C=C/C(=O)NC(CCN(C)C)c2ccc(Cl)cc2)cc1` (stereo not given) had an EC50 on Urotensin-2 receptor of 513 nM. Besides, the Efficacy in experiment [1] came out at 99%.

In experiment [1], `Cc1ccc(C(CCN(C)C)NC(=O)CCc2ccccc2)cc1` (stereo not given) came in with an Efficacy of 73%.

Take `CN(C)CCC(NC(=O)CCc1ccccc1)c1ccc(Cl)cc1` (stereo not given): the Efficacy in experiment [1] stood at 139%.

With `COc1ccc(CC(=O)NC(CCN(C)C)c2ccc(Cl)cc2)cc1` (stereo not given), the Efficacy in experiment [1] was determined as 65%.

For `Cc1ccc(C(CCN(C)C)NC(=O)/C=C/c2ccc(C(F)(F)F)cc2)cc1` (stereo not given), the EC50 at Urotensin-2 receptor is 437 nM. The Efficacy in experiment [1] came out at 96%.

Compound `CN(C)CCC(NC(=O)/C=C/c1ccccc1)c1ccc(Cl)cc1` (stereo not given) registered an Efficacy in experiment [1] of 128%.

For `COc1ccc(CCC(=O)NC(CCN(C)C)c2ccc(C)cc2)cc1` (stereo not given), in experiment [1], the Efficacy came out at 67%.

With `CN(C)CCC(NC(=O)/C=C/c1ccc(C(F)(F)F)cc1)c1ccc2ccccc2c1` (stereo not given), the EC50 at Urotensin-2 receptor was 135 nM. The Efficacy in experiment [1] is 117%.

With `CN(C)CCC(NC(=O)CCc1ccc(C(F)(F)F)cc1)c1ccc(Cl)cc1` (stereo not given), the Efficacy in experiment [1] was determined as 73%.

On to `CN(C)CCC(NC(=O)Cc1ccc(C(F)(F)F)cc1)c1ccc(Cl)cc1` (stereo not given), for which the Efficacy in experiment [1] was 53%.

On to `Cc1ccc(C(CCN(C)C)NC(=O)Cc2ccc(C(F)(F)F)cc2)cc1` (stereo not given), for which the Efficacy in experiment [1] was found to be 25%.

For the compound `Cc1ccc(C(CCN(C)C)NC(=O)Cc2ccccc2)cc1` (stereo not given), the Efficacy in experiment [1] came out at 83%.

The compound `CN(C)CCC(NC(=O)C#Cc1ccccc1)c1ccc(Cl)cc1` (stereo not given) gave an Efficacy in experiment [1] of 124%.

In experiment [1], `CN(C)CCC(NC(=O)/C=C/c1ccccc1)c1ccc2ccccc2c1` (stereo not given) displayed an Efficacy of 116%.

The compound `CN(C)CCC(NC(=O)/C=C/c1ccc(C(F)(F)F)cc1)c1ccc(Cl)cc1` (stereo not given) showed an EC50 on Urotensin-2 receptor of 129 nM. The Efficacy in experiment [1] came to 133%.

Take `CN(C)CCC(NC(=O)Cc1ccccc1)c1ccc(Cl)cc1` (stereo not given): in experiment [1], the Efficacy worked out at 76%.
